Screening results: PubChem BioAssay, Broad Institute
An excerpt weighted towards active compounds, which were near 2.5% of everything screened.
PAX8 reporter – inhibitors of PAX8-driven TPO luciferase reporter, primary screen, RMG-I cells, single concentration. SteadyGlo, 24 h. inhibition, % at 12.6 µM. AID 652154, 2013. 360,000 compounds, 1.2% hits;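 active = mean replicate inhibition at least 60% with every replicate also reaching 60%; inconclusive = only one of the two criteria is met; inactive = mean below 60% and not all replicates reaching 60%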;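 also: luciferase light reporting Pax8 driven TPO promoter activity; plate controls were median of neutral control wells for no effect and mitoxantrone controls for full effect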
Glyco luc inh – increase of ERlucT glycosylation luciferase signal, primary screen, N-linked glycosylation inhibitor project, D54 ERlucT cells, luminescence, set 2. D54 ERlucT glycosylation luciferase reporter, 24 h; percent of 100 nM tunicamycin response. 360,000 compounds, 0.23% hits. AID 588692, 2011. reporter increase, % at 12.5 µM;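 active = mean luciferase reporter signal, scaled so untreated is 0 and the glycosylation-blocking control 100, at or above a set limit in every replicate; inconclusive = mean reaches the limit but not every replicate does; inactive = mean below the limit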;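 also: luciferase carries N-glycosylation sites so blocking glycosylation raises the light; 0% = median of neutral control wells and 100% = median of 100 nM tunicamycin wells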
HIV Env fusion – inhibitors of HIV-1 Env-driven cell-cell fusion, primary screen, HeLa-JRFL effector, CEM21 target cells, luciferase | inhibition, % at 12.3 µM | 360,000 compounds, 1.1% hits;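 active = mean replicate inhibition score of at least 50 and every replicate individually at or above 50; inconclusive = only one of the two criteria met; inactive = mean below 50 and not all replicates reaching 50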;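 also: 0% = plate neutral controls and 100% = maraviroc near 300 nM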
FN deposition inh – inhibitors of fibronectin matrix deposition, primary screen, AH1F cells, Alexa488-fibronectin fluorescence, plate reader; inhibition, % at 12.6 µM; AH1F fibroblasts, overnight; 350,000 compounds, 0.086% hits;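 active = mean inhibition across replicates of 30% or more, regardless of how many single replicates reach that level; inconclusive = mean under 30% yet at least half of replicates reach 30%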;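 also: positive control wells lacked labelled fibronectin entirely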
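material = AH1F fibroblast monolayer depositing Alexa488-labelled fibronectin into matrix | amount = 10000 AH1F cells/well | buffer or medium = DMEM plus 2% serum, read in PBS | incubation = 1 h cell adhesion before compound, then overnight fibronectin incubation | detection = fluorescence at 485 nm excitation, 525 nm emission | evaluation = percent inhibition as loss of matrix-bound fibronectin fluorescence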
MLL AF4-AF9 inh – inhibitors of AF4 peptide binding to AF9, primary screen, biochemical, AlphaScreen, biotin-AF4 peptide, FLAG-AF9, single point; inhibition, % at 10 µM; Protein AF-9 (Homo sapiens), P42568; 350,000 compounds, 0.47% hits;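 active = every replicate reaching a set inhibition limit, whatever the replicate mean, cut at about 25% in these data; inconclusive = mean inhibition reaches that limit but some replicates miss it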;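 also: 0% = plate neutral control median and 100% = total signal loss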
Target sequence (P42568 whole entry, looked up): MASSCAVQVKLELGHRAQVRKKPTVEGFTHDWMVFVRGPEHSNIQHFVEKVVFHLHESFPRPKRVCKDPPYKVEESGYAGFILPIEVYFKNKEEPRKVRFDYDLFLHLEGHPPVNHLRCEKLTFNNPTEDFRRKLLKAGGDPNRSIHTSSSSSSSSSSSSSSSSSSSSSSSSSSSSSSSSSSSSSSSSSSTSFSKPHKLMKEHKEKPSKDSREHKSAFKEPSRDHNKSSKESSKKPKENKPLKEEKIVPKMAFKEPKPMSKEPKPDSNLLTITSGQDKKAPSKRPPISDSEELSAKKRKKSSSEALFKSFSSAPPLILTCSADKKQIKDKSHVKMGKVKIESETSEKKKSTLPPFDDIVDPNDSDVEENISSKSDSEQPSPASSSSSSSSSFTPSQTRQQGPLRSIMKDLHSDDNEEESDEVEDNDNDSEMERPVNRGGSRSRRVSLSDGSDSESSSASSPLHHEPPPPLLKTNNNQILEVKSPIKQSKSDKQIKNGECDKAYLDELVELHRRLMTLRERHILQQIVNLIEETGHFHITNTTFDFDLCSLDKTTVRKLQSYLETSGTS
EWS-Fli inh – EWS/Fli-driven NR0B1 reporter inhibitors, primary screen, A673 cells, NR0B1 luciferase, luminescence, MLPCN library; viability-normalised; inhibition, % at 12.6 µM; 350,000 compounds, 0.67% hits; AID 651661, 2012;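 active = mean inhibition of at least 50% after viability correction, with every replicate also passing that limit; inconclusive = mean reaches 50% but only one of two replicates passes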;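 also: firefly luciferase signal divided by Alamar Blue viability fluorescence both relative to DMSO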
DNA binding – DNA binders by acridine orange displacement, dose response, counter-screen for EWS/Fli inhibitor project, biochemical, fluorescence polarization, cherry-pick; shares compounds with EWS-Fli inh; salmon sperm DNA acridine orange fluorescence polarization; AC35, µM (top dose mostly 68 µM), without a hit: at the highest dose activity change, negative = DNA binding; 640 compounds, 2% hits; AID 720586, 2013;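 active = fitted curve reaches a 35% signal fall AC35 below twice the sample's top valid tested dose, actives reach about 48 µM in these data; inactive = the rest, including activity in the rising direction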;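 also: lower polarization ratio signals compound binding to DNA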
The depositor's hits bear a star; i = inactive; ? = inconclusive; nt = not tested or not shown; [ ] = remark or other dose.

SMILES | PAX8 reporter | Glyco luc inh | HIV Env fusion | FN deposition inh | MLL AF4-AF9 inh | EWS-Fli inh | DNA binding
CCc1nc(N)nc(N)c1-c1ccc(Cl)cc1 | 22 | 0 | -43 | -13 | -4 | 64* | 6%
CN(C(=O)COC(=O)c1cc(-c2ccccc2Cl)nc2ccccc12)C1CCS(=O)(=O)C1 (stereo not drawn) | 28 | -1 | 7 | nt | 2 | 85* | -2%
COc1cc2cc(C(=O)N(C)Cc3ccccc3)[nH]c2cc1OC | 14 | 3 | -15 | -1 | -4 | -2 | nt
COCC#Cc1ccc2c(c1)O[C@H](CN(C)S(=O)(=O)c1cccc(F)c1)[C@@H](C)CN([C@@H](C)CO)S2(=O)=O | nt | nt | -4[16.7 µM] | -8 | 1 | 15 | nt
C[C@H](CO)N1C[C@H](C)[C@H](CN(C)Cc2ccc(C(=O)Nc3ccccc3N)cc2)Oc2ccc(N(C)C)cc2C1=O | 76* | nt | -51[16.7 µM] | -7 | 19 | 65* | 3%
Cc1ccc(S(=O)(=O)Nc2ccc3c(c2)C(=O)N([C@@H](C)CO)C[C@@H](C)[C@H](CN(C)C(=O)CCC(F)(F)F)OCCCC[C@@H](C)O3)cc1 | -15 | nt | -25[16.7 µM] | -4 | -2 | -9 | nt
CN(C)Cc1c(O)ccc2c1O/C(=C\C=C\c1ccccc1)C2=O | 77* | 25 | -47 | 2 | 6 | 75* | -39%
CCCCC[C@H](C)N1C[C@H](COCc2ccccc2)Oc2cc(N3CCC[C@H]3C(N)=O)ccc2S1(=O)=O | 1 | nt | 44 | nt | 0 | -12 | nt
O=C(C[C@H]1CC[C@@H]2[C@H](COC[C@@H](O)CN2C(=O)c2ccccn2)O1)N1CCN(c2ccccc2)CC1 | 5 | nt | nt | -2 | 0 | -9 | nt
CCCCCCCCCCCCCCCCn1cc[n+](C)c1 | 99* | -17 | 128* | 34* | 11 | 73* | -17%
O=C(CNC(=O)Cc1ccccc1)N=Nc1c(O)n(Cc2ccc3c(c2)OCO3)c2ccccc12 | 4 | -3 | 26 | 4 | -10 | 66* | -7%
CC(=O)ON=C1C=CC(=C(C#N)c2ccccc2)C=C1 | 71* | 0 | -200 | -6 | 9 | 56* | 0%
CCc1ccc(Cn2ncc3c(C(=O)O)cc(C)nc32)cc1 | -5 | -2 | -2 | 3 | 7 | 75* | 10%
O=C(CCCN1C(=O)/C(=C/c2ccccc2Cl)SC1=S)NNC(=O)c1ccc(Cl)cc1 | 25 | 0 | 50 | -2 | -22 | 74* | 5%
C[C@H](CO)N1C[C@H](C)[C@@H](CN(C)S(=O)(=O)c2cn(C)cn2)Oc2ccc(NS(=O)(=O)c3cn(C)cn3)cc2CC1=O | -1 | nt | 3[16.7 µM] | nt | -1 | -18 | nt
COc1ccc(Cn2cc3c(-c4ccc(F)cc4)nnc-3c3cc(OC)c(OC)cc32)cc1 | 92* | -16 | 24 | -16 | -9 | 66* | -25%
COc1ccccc1CNC(=O)c1cc(C2CC2)nc2c1cnn2C(C)C | 3 | 1 | nt | 2 | -3 | 12 | nt
CC=Cc1ccc2n(c1=O)C[C@@H]1[C@@H](CO)[C@H](C(=O)NC3CCC3)N(CC)[C@H]21 (mixture of isomers) | 4 | nt | nt | nt | nt | 2 | nt
C[C@H](CO)N1C[C@H](C)[C@H](CN(C)Cc2ccc(C(F)(F)F)cc2)OCc2ccccc2-c2ccccc2C1=O | 21 | nt | nt | -13 | -4 | 1 | nt
CC1(C)Oc2cc3oc(-c4cc(O)cc(O)c4)cc3cc2CC1O (stereo not drawn) | nt | -18 | nt | nt | 6 | 76* | -1%
COc1ccc(CN(C)c2ncnc3sccc23)c(OC)c1OC | 23 | 30* | 24 | -1 | -1 | 63* | -7%
C[C@@H]1CCCCO[C@H](CN(C)Cc2ccc(C(F)(F)F)cc2)[C@@H](C)CN([C@H](C)CO)C(=O)c2cc(NS(=O)(=O)c3ccccc3)ccc2O1 | 13 | nt | -4[16.7 µM] | -1 | 0 | 5 | nt
O=C(C[C@@H]1C[C@@H]2c3cc(NC(=O)c4cccnc4)ccc3O[C@@H]2[C@@H](CO)O1)NCc1ccncc1 | nt | nt | nt | -12 | -3 | 4 | nt
O=C1N(Cc2ccccc2)Cc2ccccc2[C@H]2OC(c3ccc(OCCCO)cc3)=N[C@@]12Cc1ccccc1 | nt | nt | 29[16.7 µM] | nt | 4 | 12 | nt
O=C(CNS(=O)(=O)c1ccc(Br)cc1Cl)OCC(=O)c1ccc[nH]1 | -15 | 2 | -8 | -10 | -25 | 1 | nt
SMILES | PAX8 reporter | Glyco luc inh | HIV Env fusion | FN deposition inh | MLL AF4-AF9 inh | EWS-Fli inh | DNA binding
CC(C)N1C/C(=C/c2ccsc2)C(=O)/C(=C/c2ccsc2)C1 | 41 | 24 | -277 | -2 | 13 | 72* | -27%
C[C@@H]1CN([C@H](C)CO)C(=O)c2cc(N(C)C)ccc2O[C@H]1CN(C)Cc1ccc(C(=O)Nc2ccccc2N)cc1 | 4 | nt | 4[16.7 µM] | -8 | 0 | 65* | 6%
CCC(=NCCc1c(C)[nH]c2ccccc12)C1=C(O)CC(c2ccccc2)CC1=O (stereo not drawn) | 49 | 8 | 29 | -1 | -26 | 49 | nt
Cc1noc(C)c1NC(=O)N(C)C[C@H]1Oc2ncc(C#CC(C)C)cc2C(=O)N([C@@H](C)CO)C[C@H]1C | nt | nt | 2[16.7 µM] | -3 | -5 | -18 | nt
C[C@@H]1CN([C@@H](C)CO)C(=O)Cc2cc(NS(=O)(=O)c3cccs3)ccc2O[C@H]1CN(C)Cc1ccc(Cl)c(Cl)c1 | nt | nt | 61*[16.7 µM] | nt | 6 | 59* | -9%
COc1ccc(/C=C2\SC(=O)N(CCCC(=O)Nc3cc(Cl)ccc3C(=O)O)C2=O)cc1 | 53 | -3 | 61* | 3 | -2 | 85* | -10%
Cc1ccc2nc(-c3ccccc3)nn2c1 | nt | -19 | 35 | 4 | -3 | 72* | -12%
Cc1ccc(S(=O)(=O)N(C)C[C@H]2Oc3c(NC(=O)c4cc(C)nn4C)cccc3C(=O)N([C@@H](C)CO)C[C@@H]2C)cc1 | -16 | nt | -12[16.7 µM] | nt | -15 | -11 | nt
O=C(NCc1cccnc1)C1Cc2c(-c3ccc(Cl)cc3)ccnc2O1 (stereo not drawn) | 29 | 15 | -10 | 3 | 0 | 52* | -3%
Cc1nc(N)nc(N)c1CCCc1ccc(Cl)c(Cl)c1 | 28 | -4 | -10 | -9 | 10 | 75* | -19%
CN(C)CCNC(=O)c1coc(=O)c(Br)c1 | nt | 3 | nt | nt | nt | nt | nt
CC1=NN(c2ccc(C)cc2)C(=O)/C1=C\C=C\c1ccccc1 | 3 | ? | -32 | 3 | 1 | 61* | -13%
S=c1[nH]nc(-c2cc(-c3ccccc3)n[nH]2)n1/N=C/C(Br)=C/c1ccccc1 | 45 | 32* | -44 | 17 | 0 | 75* | 0%
Cc1occc1-c1n[nH]c(=S)n1C | 6 | 3 | -30 | -4 | -10 | 75* | -7%
OC[C@H]1[C@@H](c2ccc(C#CC3CCCC3)cc2)[C@@H]2CN(CCC(F)(F)F)CCCCN12 | 24 | nt | nt | nt | 22 | 52* | -9%
